Experimental data as given in ChEMBL document CHEMBL4312019, “Design, synthesis, and evaluation of compounds capable of reducing Pseudomonas aeruginosa virulence” (Eur J Med Chem, 2020).
Converted amounts (≈) assume the structure as drawn. The source made the active and inactive calls. The calls are words filed in the database; no cut-off is given here.

What was measured:
NIH3T3 = assay: Cytotoxicity against mouse NIH/3T3 cells measured after 48 hrs by MTT assay; format: cell-based; details: NIH3T3, 48 h
[1] = target: 5-hydroxytryptamine receptor 1B (Homo sapiens) (UniProt P28222); assay: Displacement of [3H]-5-CT from human recombinant 5HT1B receptor expressed in stable HEK cells at 10 uM incubated for 90 mins by microbeta scintillation counting method; format: cell-based
Sequence of 5-hydroxytryptamine receptor 1B (Homo sapiens) (P28222 whole entry): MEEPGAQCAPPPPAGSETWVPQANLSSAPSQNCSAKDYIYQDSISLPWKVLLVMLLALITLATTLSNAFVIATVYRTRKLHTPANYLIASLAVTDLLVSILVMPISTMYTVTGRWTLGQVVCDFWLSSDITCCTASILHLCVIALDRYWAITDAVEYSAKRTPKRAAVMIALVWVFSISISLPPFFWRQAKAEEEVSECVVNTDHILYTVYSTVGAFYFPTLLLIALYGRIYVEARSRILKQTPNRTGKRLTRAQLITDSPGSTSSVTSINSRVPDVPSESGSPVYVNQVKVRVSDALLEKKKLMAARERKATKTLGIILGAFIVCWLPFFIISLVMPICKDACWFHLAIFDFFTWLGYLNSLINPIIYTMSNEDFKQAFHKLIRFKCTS
How it was run: (§1)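 Primary radioligand binding screen run by the NIMH Psychoactive Drug Screening Program, with one test level of 10 μM. The read-out was inhibition of radioligand binding at each receptor.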

[2] = target: 5-hydroxytryptamine receptor 3A (Homo sapiens) (UniProt P46098); assay: Displacement of [3H]-GR65630 from human recombinant 5HT3 receptor expressed in HEKT cells at 10 uM incubated for 90 mins by microbeta scintillation counting method; format: cell-based; how it was run: as §1
Sequence of 5-hydroxytryptamine receptor 3A (Homo sapiens) (P46098 whole entry): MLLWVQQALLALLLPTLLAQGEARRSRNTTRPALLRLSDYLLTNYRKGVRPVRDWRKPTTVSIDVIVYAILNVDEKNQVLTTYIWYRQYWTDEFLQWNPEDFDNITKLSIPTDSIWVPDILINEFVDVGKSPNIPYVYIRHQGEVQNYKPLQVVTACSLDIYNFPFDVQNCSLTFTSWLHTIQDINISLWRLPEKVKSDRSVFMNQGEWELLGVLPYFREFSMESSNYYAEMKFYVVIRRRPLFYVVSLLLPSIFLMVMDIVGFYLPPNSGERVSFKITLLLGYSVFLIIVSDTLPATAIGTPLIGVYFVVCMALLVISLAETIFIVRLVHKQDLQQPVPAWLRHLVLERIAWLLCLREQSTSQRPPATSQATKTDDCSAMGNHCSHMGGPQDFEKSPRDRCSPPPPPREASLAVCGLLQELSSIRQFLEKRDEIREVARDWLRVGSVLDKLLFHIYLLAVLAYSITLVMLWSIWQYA

[3] = target: Beta-2 adrenergic receptor (Homo sapiens) (UniProt P07550); assay: Displacement of [125I]-CGP12177 from recombinant human beta2 adrenergic receptor expressed in HEK Flp-In cells measured after 90 mins by microbeta scintillation counting method; format: cell-based
Sequence of Beta-2 adrenergic receptor (Homo sapiens) (P07550 whole entry, looked up): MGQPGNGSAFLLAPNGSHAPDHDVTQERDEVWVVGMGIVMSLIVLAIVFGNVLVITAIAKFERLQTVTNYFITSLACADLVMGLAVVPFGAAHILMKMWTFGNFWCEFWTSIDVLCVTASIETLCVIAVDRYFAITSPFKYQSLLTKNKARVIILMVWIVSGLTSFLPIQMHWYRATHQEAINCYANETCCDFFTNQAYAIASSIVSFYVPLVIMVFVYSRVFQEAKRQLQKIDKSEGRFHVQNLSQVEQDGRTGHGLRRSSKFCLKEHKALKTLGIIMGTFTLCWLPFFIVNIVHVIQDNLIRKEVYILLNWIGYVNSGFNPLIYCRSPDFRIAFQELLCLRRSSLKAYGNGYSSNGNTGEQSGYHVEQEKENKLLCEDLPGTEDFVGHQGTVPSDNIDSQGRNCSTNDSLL

[4] = target: D(2) dopamine receptor (Homo sapiens) (UniProt P14416); assay: Displacement of [3H]-N-methylspiperone from human recombinant dopamine D2 receptor expressed in stable fibroblast cells incubated for 90 mins by microbeta scintillation counting method; format: cell-based
Sequence of D(2) dopamine receptor (Homo sapiens) (P14416 whole entry): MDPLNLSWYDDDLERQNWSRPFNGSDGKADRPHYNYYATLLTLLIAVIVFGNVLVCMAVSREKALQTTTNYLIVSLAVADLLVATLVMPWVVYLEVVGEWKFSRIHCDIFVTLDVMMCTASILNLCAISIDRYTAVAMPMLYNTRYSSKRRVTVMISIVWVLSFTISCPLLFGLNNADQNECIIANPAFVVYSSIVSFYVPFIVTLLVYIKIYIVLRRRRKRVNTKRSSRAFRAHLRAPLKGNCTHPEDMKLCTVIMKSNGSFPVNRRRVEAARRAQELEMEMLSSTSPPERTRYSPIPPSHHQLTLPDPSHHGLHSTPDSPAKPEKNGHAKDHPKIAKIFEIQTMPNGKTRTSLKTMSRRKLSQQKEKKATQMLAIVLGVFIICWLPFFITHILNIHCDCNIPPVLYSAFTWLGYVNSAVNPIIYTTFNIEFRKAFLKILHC

[5] = target: D(4) dopamine receptor (Homo sapiens) (UniProt P21917); assay: Displacement of [3H]-methylspiperone from human recombinant dopamine D4 receptor expressed in stable HEK cells incubated for 90 mins by microbeta scintillation counting method; format: cell-based
Sequence of D(4) dopamine receptor (Homo sapiens) (P21917 whole entry): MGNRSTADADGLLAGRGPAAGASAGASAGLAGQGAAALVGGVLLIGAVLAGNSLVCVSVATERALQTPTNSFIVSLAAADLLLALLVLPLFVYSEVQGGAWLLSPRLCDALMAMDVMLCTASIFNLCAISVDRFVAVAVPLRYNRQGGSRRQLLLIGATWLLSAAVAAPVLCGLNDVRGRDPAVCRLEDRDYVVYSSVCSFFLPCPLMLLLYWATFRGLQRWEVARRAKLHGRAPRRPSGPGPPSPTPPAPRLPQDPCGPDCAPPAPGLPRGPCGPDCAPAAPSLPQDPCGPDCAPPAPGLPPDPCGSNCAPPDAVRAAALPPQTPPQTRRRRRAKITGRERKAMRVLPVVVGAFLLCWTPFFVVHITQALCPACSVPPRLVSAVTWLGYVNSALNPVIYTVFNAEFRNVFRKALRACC

[6] = target: Sodium-dependent dopamine transporter (Homo sapiens) (UniProt Q01959); assay: Displacement of [3H]-Win35428 from human recombinant DAT receptor expressed in stable HEK cells incubated for 90 mins by microbeta scintillation counting method; format: cell-based
Sequence of Sodium-dependent dopamine transporter (Homo sapiens) (Q01959 whole entry): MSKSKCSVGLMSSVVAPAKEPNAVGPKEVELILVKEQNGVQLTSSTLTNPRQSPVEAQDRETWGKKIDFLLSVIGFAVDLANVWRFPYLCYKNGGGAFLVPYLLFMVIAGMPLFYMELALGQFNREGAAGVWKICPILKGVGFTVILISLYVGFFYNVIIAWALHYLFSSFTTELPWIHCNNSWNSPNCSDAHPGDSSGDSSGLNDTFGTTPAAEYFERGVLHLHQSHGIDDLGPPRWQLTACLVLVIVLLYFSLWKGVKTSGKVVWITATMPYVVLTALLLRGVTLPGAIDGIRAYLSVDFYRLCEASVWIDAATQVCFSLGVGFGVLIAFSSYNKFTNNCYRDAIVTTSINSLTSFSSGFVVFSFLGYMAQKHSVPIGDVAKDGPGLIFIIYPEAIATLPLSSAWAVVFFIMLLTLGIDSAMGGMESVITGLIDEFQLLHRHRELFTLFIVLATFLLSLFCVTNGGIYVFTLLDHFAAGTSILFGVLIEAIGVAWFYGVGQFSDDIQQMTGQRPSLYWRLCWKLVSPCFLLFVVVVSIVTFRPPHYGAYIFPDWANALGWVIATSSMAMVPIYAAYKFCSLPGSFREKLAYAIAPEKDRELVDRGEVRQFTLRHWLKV

[7] = target: Kappa-type opioid receptor (Homo sapiens) (UniProt P41145); assay: Displacement of [3H]-U69593 from human recombinant KOR receptor expressed in stable HEK cells incubated for 90 mins by microbeta scintillation counting method; format: cell-based
Sequence of Kappa-type opioid receptor (Homo sapiens) (P41145 whole entry): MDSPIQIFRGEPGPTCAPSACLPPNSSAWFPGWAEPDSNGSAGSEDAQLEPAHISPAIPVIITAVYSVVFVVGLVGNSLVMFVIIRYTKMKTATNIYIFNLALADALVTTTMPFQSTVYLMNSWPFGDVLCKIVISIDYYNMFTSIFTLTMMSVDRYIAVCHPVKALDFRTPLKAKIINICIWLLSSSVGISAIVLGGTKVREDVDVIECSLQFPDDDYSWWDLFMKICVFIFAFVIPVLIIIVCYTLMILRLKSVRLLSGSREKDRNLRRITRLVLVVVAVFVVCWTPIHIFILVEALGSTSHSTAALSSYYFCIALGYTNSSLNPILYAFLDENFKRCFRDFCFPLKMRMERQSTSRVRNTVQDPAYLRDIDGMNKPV

[8] = target: Histamine H2 receptor (Homo sapiens) (UniProt P25021); assay: Displacement of [125I]-Iodoaminopotentidine from human recombinant histamine H2 receptor expressed in stable HEK cells incubated for 90 mins by microbeta scintillation counting method; format: cell-based
Sequence of Histamine H2 receptor (Homo sapiens) (P25021 whole entry): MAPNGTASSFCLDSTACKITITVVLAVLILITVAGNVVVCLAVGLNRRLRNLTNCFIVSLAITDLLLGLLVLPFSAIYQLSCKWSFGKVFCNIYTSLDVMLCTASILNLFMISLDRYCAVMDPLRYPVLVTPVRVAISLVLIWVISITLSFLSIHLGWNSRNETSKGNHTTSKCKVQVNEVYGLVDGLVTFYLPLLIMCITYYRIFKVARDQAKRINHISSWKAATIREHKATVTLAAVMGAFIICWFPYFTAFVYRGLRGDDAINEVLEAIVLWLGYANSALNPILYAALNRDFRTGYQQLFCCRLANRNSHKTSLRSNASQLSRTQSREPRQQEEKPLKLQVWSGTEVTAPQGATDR

[9] = target: Histamine H4 receptor (Homo sapiens) (UniProt Q9H3N8); assay: Displacement of [3H]-Histamine from human recombinant histamine H4 receptor expressed in HEKT cells incubated for 90 mins by microbeta scintillation counting method; format: cell-based
Sequence of Histamine H4 receptor (Homo sapiens) (Q9H3N8 whole entry): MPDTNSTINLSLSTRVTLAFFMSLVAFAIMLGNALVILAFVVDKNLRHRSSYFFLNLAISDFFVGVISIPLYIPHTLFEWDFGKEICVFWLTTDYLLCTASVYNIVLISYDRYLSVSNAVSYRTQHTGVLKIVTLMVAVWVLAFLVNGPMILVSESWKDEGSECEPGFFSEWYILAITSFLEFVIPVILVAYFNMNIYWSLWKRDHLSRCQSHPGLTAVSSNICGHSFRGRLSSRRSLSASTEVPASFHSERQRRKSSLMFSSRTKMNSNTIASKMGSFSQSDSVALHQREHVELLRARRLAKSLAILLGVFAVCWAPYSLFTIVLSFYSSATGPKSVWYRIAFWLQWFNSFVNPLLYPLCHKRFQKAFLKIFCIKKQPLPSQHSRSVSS

[10] = target: Sigma non-opioid intracellular receptor 1 (Homo sapiens) (UniProt Q99720); assay: Displacement of [3H]-Pentazocine from human recombinant sigma1 receptor expressed in HEKT cells incubated for 90 mins by microbeta scintillation counting method; format: cell-based
Sequence of Sigma non-opioid intracellular receptor 1 (Homo sapiens) (Q99720 whole entry): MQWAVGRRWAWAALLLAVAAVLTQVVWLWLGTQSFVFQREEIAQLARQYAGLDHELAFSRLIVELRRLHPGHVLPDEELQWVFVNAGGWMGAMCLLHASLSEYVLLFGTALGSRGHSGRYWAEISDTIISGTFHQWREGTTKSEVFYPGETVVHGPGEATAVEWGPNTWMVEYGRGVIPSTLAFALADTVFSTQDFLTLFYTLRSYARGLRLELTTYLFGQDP

[11] = target: Sigma intracellular receptor 2 (Homo sapiens) (UniProt Q5BJF2); assay: Displacement of [3H]-[…] from human recombinant sigma2 receptor expressed in HEKT cells incubated for 90 mins by microbeta scintillation counting method; format: cell-based
Sequence of Sigma intracellular receptor 2 (Homo sapiens) (Q5BJF2 whole entry): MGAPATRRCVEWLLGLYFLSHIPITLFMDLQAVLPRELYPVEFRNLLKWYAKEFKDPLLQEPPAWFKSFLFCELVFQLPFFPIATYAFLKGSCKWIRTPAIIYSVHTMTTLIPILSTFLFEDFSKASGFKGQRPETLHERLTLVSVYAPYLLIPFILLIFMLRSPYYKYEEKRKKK

[12] = target: Sodium-dependent serotonin transporter (Homo sapiens) (UniProt P31645); assay: Displacement of [3H]-citalopram from recombinant human SERT expressed in HEK cell membranes at 10 uM incubated for 90 mins by scintillation counting method; how it was run: as §1
Sequence of Sodium-dependent serotonin transporter (Homo sapiens) (P31645 whole entry, looked up): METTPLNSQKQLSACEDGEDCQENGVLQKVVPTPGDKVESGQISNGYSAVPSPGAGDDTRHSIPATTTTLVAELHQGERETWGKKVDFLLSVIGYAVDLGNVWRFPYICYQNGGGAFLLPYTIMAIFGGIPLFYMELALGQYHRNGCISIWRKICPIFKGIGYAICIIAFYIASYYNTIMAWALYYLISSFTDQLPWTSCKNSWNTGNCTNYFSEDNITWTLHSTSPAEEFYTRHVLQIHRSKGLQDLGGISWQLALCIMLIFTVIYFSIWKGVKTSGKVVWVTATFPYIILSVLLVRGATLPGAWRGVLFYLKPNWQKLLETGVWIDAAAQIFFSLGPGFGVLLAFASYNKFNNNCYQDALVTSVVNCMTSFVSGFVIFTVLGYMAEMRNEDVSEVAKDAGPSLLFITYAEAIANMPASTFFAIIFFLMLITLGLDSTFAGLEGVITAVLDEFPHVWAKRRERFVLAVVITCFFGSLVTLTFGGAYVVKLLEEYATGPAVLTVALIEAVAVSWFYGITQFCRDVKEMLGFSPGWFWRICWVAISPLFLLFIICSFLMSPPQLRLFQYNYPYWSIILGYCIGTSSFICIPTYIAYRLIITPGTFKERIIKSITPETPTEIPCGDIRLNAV

Cn1c2cccc(=O)c-2nc2ccccc21 [PYOCYANIN]
IC50 (NIH3T3): 3.54 µg/mL (≈ 16.8 µM) | inhibition [1]: inactive | inhibition [2]: inactive | inhibition [3]: inactive | inhibition [4]: inactive | inhibition [5]: inactive | inhibition [6]: inactive | inhibition [7]: inactive | inhibition [8]: inactive | inhibition [9]: inactive | inhibition [10]: inactive | inhibition [11]: inactive | inhibition [12]: inactive
